# Measurements as given in ChEMBL document CHEMBL4152216, “Syntheses and anti-pancreatic cancer activities of rakicidin A analogues” (Eur J Med Chem, 2018).
# Legend:
# [1] = tested on: PANC-1; assay: Cytotoxicity against human PANC1 cells after 72 hrs under hypoxic condition by MTT assay; format: functional, cell-based; conditions: PANC-1, 72 h
# How it was run: (§1)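 PANC-1, PATU8988T and ASPC-1 cells were grown in DMEM with 10% FBS at 37 °C and 5% CO2, then seeded at 4000 cells/well. Compounds were added at various concentrations after 6 h. Normoxic plates stayed at 37 °C, 5% CO2. Hypoxic plates went into a chamber purged 10 min with 5% CO2/1% O2/94% N2, sealed, at 37 °C. After 72 h, MTT was added for 4 h, formazan dissolved in DMSO and read at 570 nm. IC50 is the mean ± SD of three independent experiments.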
# [2] = tested on: PANC-1; assay: Cytotoxicity against human PANC1 cells after 72 hrs under normoxic condition by MTT assay; format: functional, cell-based; conditions: PANC-1, 72 h; how it was run: as §1
# [3] = tested on: PANC-1; assay: Selectivity index, ratio of IC50 against human PANC1 cells under normoxic condition to IC50 for human PANC1 cells under hypoxic condition; format: functional
# How it was run: (§2)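 Hypoxic selectivity index is IC50 (normoxia)/IC50 (hypoxia). Both IC50s come from the 72 h MTT assay in the same cell line, run under normoxia (37 °C, 5% CO2) or a sealed 1% O2/5% CO2/94% N2 chamber, each the mean of three independent experiments.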
# [4] = tested on: ASPC1; assay: Cytotoxicity against human Aspc-1 cells after 72 hrs under normoxic condition by MTT assay; format: functional, cell-based; conditions: ASPC1, 72 h; how it was run: as §1
# [5] = tested on: ASPC1; assay: Cytotoxicity against human Aspc-1 cells after 72 hrs under hypoxic condition by MTT assay; format: functional, cell-based; conditions: ASPC1, 72 h; how it was run: as §1
# [6] = tested on: ASPC1; assay: Selectivity index, ratio of IC50 against human Aspc-1 cells under normoxic condition to IC50 for human Aspc-1 cells under hypoxic condition; format: functional; how it was run: as §2
# [7] = tested on: PaTu 8988t; assay: Cytotoxicity against human PA-TU-8988T cells after 72 hrs under normoxic condition by MTT assay; format: functional, cell-based; how it was run: as §1
# [8] = tested on: PaTu 8988t; assay: Cytotoxicity against human PA-TU-8988T cells after 72 hrs under hypoxic condition by MTT assay; format: functional, cell-based; how it was run: as §1
# [9] = tested on: PaTu 8988t; assay: Selectivity index, ratio of IC50 against human PA-TU-8988T cells under normoxic condition to IC50 for human PA-TU-8988T cells under hypoxic condition; format: functional; how it was run: as §2
# [10] = tested on: PANC-1; assay: Inhibition of cancer stem cell population of human PANC1 cells assessed as CD24+/CD44+/ESA+ cell population level at 0.15 uM after 48 hrs by flow cytometric analysis (reference value: 1.7%); format: functional; design: scale not given: the % may be the effect or the level left
# [11] = biological target: T1, Aldehyde dehydrogenase, mitochondrial (Homo sapiens) (UniProt P05091); assay: Inhibition of ALDH in human PANC1 cells assessed as aldefluor positive cells at 0.2 uM after 72 hrs in presence of DEAB by aldefluor assay (reference value: 0.455%); format: cell-based; design: scale not given: the % may be the effect or the level left
# T1 sequence (whole entry): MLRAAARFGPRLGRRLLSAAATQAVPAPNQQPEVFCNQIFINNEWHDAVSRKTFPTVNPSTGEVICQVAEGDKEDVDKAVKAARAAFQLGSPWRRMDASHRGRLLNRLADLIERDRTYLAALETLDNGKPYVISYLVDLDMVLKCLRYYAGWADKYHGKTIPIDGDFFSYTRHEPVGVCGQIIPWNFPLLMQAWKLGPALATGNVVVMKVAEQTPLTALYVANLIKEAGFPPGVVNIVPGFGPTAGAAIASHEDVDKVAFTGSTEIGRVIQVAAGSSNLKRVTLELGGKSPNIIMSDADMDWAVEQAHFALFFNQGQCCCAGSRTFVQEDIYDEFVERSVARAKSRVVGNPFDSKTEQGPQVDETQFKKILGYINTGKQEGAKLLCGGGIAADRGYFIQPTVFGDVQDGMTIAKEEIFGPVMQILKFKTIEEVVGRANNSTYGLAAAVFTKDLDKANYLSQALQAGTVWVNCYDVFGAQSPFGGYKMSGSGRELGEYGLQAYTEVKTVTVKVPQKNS
# How it was run: (§3)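 PANC-1 cells were seeded at 5×10^4 cells/well and exposed after 6 h to compound (0.2 µM; ADR 0.5 µM) for 72 h. Living cells were suspended in assay buffer and incubated with Aldefluor substrate for 60 min at 37 °C. A parallel sample received substrate plus the ALDH inhibitor DEAB as negative control. Readout was percentage of ALDH+ cells, mean ± SEM, n = 3.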
# [12] = biological target: T1, Aldehyde dehydrogenase, mitochondrial (Homo sapiens); assay: Inhibition of ALDH in human PANC1 cells assessed as aldefluor positive cells at 0.2 uM after 72 hrs by aldefluor assay (reference value: 12.5%); format: cell-based; design: scale not given: the % may be the effect or the level left; how it was run: as §3
# [13] = tested on: PANC-1; assay: Inhibition of tumorsphere formation in human PANC1 cells assessed as reduction in number of tumor spheres at 0.25 uM after 7 days; format: functional
# How it was run: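 Tumorsphere formation: single-cell PANC-1 suspensions were plated in ultra-low-attachment wells at 2,000 cells/mL in Complete MammoCult medium, with compound at 0.25 µM. Tumorspheres were counted after 7 days. Three repeats, mean ± SEM.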
# [14] = tested on: PANC-1; assay: Antitumor activity against human PANC1 cells xenografted in BALB/c nude mouse assessed as reduction in tumor initiating cell frequency at 0.1 to 0.25 uM measured after 7 days; format: functional
# How it was run: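 PANC-1 cells were treated in vitro with compound (ADR at 0.5 µM) for 48 h, collected, and injected subcutaneously at limiting cell doses into 5-week-old female BALB/c nude mice. Tumor formation rate was scored after 7 days. Tumor-initiating frequency was derived by limiting-dilution analysis with Poisson statistics against vehicle.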
Activity [11] [%],Activity [12] [%],SMILES,IC50 [1] [µM],IC50 [2] [µM],Ratio IC50 [3],IC50 [4] [µM],IC50 [5] [µM],Ratio IC50 [6],IC50 [7] [µM],IC50 [8] [µM],Ratio IC50 [9],Activity [10] [%],fold change (FC) [13],fold change (FC) [14]
,,CCCCCCCCCCCCCC[C@@H](C)[C@@H]1OC(=O)[C@H](CC(=O)NC2CC2)NC(=O)CN(C)C(=O)/C=C/C(CO[Si](c2ccccc2)(c2ccccc2)C(C)(C)C)NC(=O)[C@H]1C (some centres undefined),> 10,> 10,,,,,,,,,,
,,C=C1/C=C/C(=O)N(C)CC(=O)N[C@@H](Cc2ccccc2)C(=O)O[C@@H]([C@H](C)CCCCCCCCCCCCCC)[C@H](C)C(=O)N1,0.12,0.43,3.76,1.4,0.6,2.4,1.4,0.65,2.14,1.6,,
,,CC(=O)O[C@H]1C(=O)[C@@]2(C)[C@H]([C@H](OC(=O)c3ccccc3)[C@]3(O)C[C@H](OC(=O)[C@H](O)[C@@H](NC(=O)c4ccccc4)c4ccccc4)C(C)=C1C3(C)C)[C@]1(OC(C)=O)CO[C@@H]1C[C@@H]2O [PACLITAXEL],,,,,,,,,,1.6,,
,,C=C1/C=C/C(=O)N(C)CC(=O)N[C@@H](C)C(=O)O[C@@H]([C@H](C)CCCCCCCCCCCCCC)[C@H](C)C(=O)N1,0.27,1.1,4.04,,,,,,,,,
,,C=C1/C=C/C(=O)N(C)CC(=O)N[C@@H](C(C)C)C(=O)O[C@@H]([C@H](C)CCCCCCCCCCCCCC)[C@H](C)C(=O)N1,0.35,1,3,,,,,,,,,
,,"C=C1/C=C/C(=O)N(C)C(C)C(=O)N[C@@H]([C@H](O)C(=O)OC)C(=O)O[C@@H]([C@H](C)CCCCCCCCCCCC(C)C)[C@H](C)C(=O)N1 (single isomer, unassigned; 1c)",0.043,0.41,9.53,1.2,0.2,5.71,0.54,0.2,2.79,,,
,,C=C1/C=C/C(=O)N(C)CC(=O)N[C@@H](CC(=O)NC)C(=O)O[C@@H]([C@H](C)CCCCCCCCCCCCCC)[C@H](C)C(=O)N1,0.038,0.17,4.44,0.5,0.046,10.98,0.26,0.06,4.42,0.33,,
,,C=C1/C=C/C(=O)N(C)CC(=O)N[C@@H](CC(=O)OCC)C(=O)O[C@@H]([C@H](C)CCCCCCCCCCCC(C)C)[C@H](C)C(=O)N1,0.074,0.18,2.43,0.28,0.15,1.85,0.32,0.11,2.89,,,
,,C=C1/C=C/C(=O)N(CCCCCC)CC(=O)N[C@@H]([C@H](O)C(=O)OC)C(=O)O[C@@H]([C@H](C)CCCCCCCCCCCC(C)C)[C@H](C)C(=O)N1,7,> 50,>7.11,,,,,,,,,
,,C=C1/C=C/C(=O)N(C)CC(=O)N[C@@H]([C@H](O)C(=O)OC)C(=O)O[C@@H]([C@H](C)CCCCCCCCCCCC(C)C)[C@H](C)C(=O)N1,0.09,0.27,2.98,0.54,0.15,3.63,0.45,0.12,3.91,0.83,,
,,C=C1/C=C/C(=O)N(C)CC(=O)N[C@@H]([C@H](O)C(=O)OCC)C(=O)O[C@@H]([C@H](C)CCCCCCCCCCCC(C)C)[C@H](C)C(=O)N1,0.067,0.16,2.33,0.48,0.18,2.64,0.38,0.12,3.25,,,
,,C=C1/C=C/C(=O)N(CC(F)(F)F)CC(=O)N[C@@H]([C@H](O)C(=O)OC)C(=O)O[C@@H]([C@H](C)CCCCCCCCCCCC(C)C)[C@H](C)C(=O)N1,1.5,2.5,1.72,,,,,,,,,
,,C#CCOC(=O)C[C@@H]1NC(=O)CN(C)C(=O)/C=C/C(=C)NC(=O)[C@@H](C)[C@H]([C@H](C)CCCCCCCCCCCC(C)C)OC1=O,0.066,0.15,2.21,0.26,0.12,2.23,0.3,0.11,2.8,1.9,,
,,COC(=O)C[C@@H]1NC(=O)CN(C)C(=O)/C=C/CNC(=O)[C@@H](C)[C@H]([C@H](C)CCCCCCCCCCCC(C)C)OC1=O,28,21,0.76,,,,,,,,,
,,CCCCCCCCCCCCCC[C@@H](C)[C@@H]1OC(=O)[C@H](CC(=O)NC2CC2)NC(=O)CN(C)C(=O)/C=C/[C@H](CO)NC(=O)[C@H]1C,> 10,> 10,,,,,,,,,,
,,C=C1/C=C/C(=O)N(C)CC(=O)N[C@@H](CC(=O)OC(C)C)C(=O)O[C@@H]([C@H](C)CCCCCCCCCCCC(C)C)[C@H](C)C(=O)N1,0.7,1.8,2.6,,,,,,,,,
,,C=C1/C=C/C(=O)N(C)CC(=O)N[C@@H](CCC(=O)OC)C(=O)O[C@@H]([C@H](C)CCCCCCCCCCCCCC)[C@H](C)C(=O)N1,0.3,1.1,3.54,,,,,,,,,
0.544,0.46,C=C1/C=C/C(=O)N(C)CC(=O)N[C@@H]([C@H](O)C(N)=O)C(=O)O[C@@H]([C@H](C)CCCCCCCCCCCC(C)C)[C@H](C)C(=O)N1,0.042,0.22,5.24,0.68,0.082,8.4,0.24,0.033,7.54,0.43,4,4.7
,,C=C1/C=C/C(=O)N(C)CC(=O)N[C@@H](CC(=O)OC)C(=O)O[C@@H]([C@H](C)CCCCCCCCCCCCCC)[C@H](C)C(=O)N1,0.058,0.12,1.98,0.98,0.35,2.8,0.64,0.34,1.87,0.7,,
,,C=C1/C=C/C(=O)N(C)CC(=O)N[C@@H](CC(=O)OC)C(=O)O[C@@H]([C@H](C)CCCCCCCCCCCC(C)C)[C@H](C)C(=O)N1,0.048,0.11,2.36,0.36,0.6,0.59,0.36,0.073,5.03,1.2,,
,,"C=C1/C=C/C(=O)N(C)C(C)C(=O)N[C@@H]([C@H](O)C(=O)OC)C(=O)O[C@@H]([C@H](C)CCCCCCCCCCCC(C)C)[C@H](C)C(=O)N1 (single isomer, unassigned; 1d)",0.079,0.66,8.34,3.2,0.4,7.87,1.1,0.38,2.86,,,
,,C=C1/C=C/C(=O)N(C)CC(=O)O[C@@H](CCCCCCCCCCCCC)[C@H](C)C(=O)[C@](C)(O)C(=O)NCC(=O)N1,0.015,0.65,43.33,,,,,,,,,
